# Experimental data: article PMC7276679 (Acta Pharmaceutica Sinica. B, 2019)
# Format: in vivo, Sprague-Dawley rats
# Conditions: 5 mg/kg p.o.
# How it was run: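 8-week-old male WT and CRISPR/Cas9 Slco1b2 KO SD rats, fasted 12 h, given the OATP1B2 probe substrate as a CMC-Na suspension intragastrically. Plasma underwent ethyl acetate liquid–liquid extraction with mebendazole internal standard, then positive-ESI LC–MS/MS. Parameters were derived by non-compartmental analysis.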
structure (smiles),measurement,setting,value
"O=C(O)C[C@H](O)C[C@H](O)/C=C/c1c(C2CC2)nc2ccccc2c1-c1ccc(F)cc1 [pitavastatin, Pitavastatin]",decrease of CL/F in KO rats compared with WT rats,KO vs WT rats,38.5%
same,decrease of Vd/F in KO rats compared with WT rats,KO vs WT rats,39.8%
same,increase of AUC0–24 h in KO rats compared with WT rats,KO vs WT rats,68.8%
same,increase of AUC0–inf in KO rats compared with WT rats,KO vs WT rats,68.8%
same,AUC(0-inf),"male, Sprague-Dawley, rat, plasma, po, 5 mg/kg, AUC0–inf, Slco1b2 KO male rats, mean ± SD, n = 6",3440 ± 1050 ng·h/mL
same,AUC(0-t),"male, Sprague-Dawley, rat, plasma, po, 5 mg/kg, AUC0–t, Slco1b2 KO male rats, mean ± SD, n = 6",3410 ± 1040 ng·h/mL
same,CL/F,"male, Sprague-Dawley, rat, plasma, po, 5 mg/kg, CL/F, Slco1b2 KO male rats, mean ± SD, n = 6",26 mL/min/kg
same,Cmax,"male, Sprague-Dawley, rat, plasma, po, 5 mg/kg, Cmax, Slco1b2 KO male rats, mean ± SD, n = 6",1000 ± 336 ng/mL
same,MRT last,"male, Sprague-Dawley, rat, plasma, po, 5 mg/kg, MRT0–t, Slco1b2 KO male rats, mean ± SD, n = 6",3.65 ± 0.89 h
same,Tmax,"male, Sprague-Dawley, rat, plasma, po, 5 mg/kg, Tmax, Slco1b2 KO male rats, mean ± SD, n = 6",2.08 ± 0.97 h
same,Vd/F,"male, Sprague-Dawley, rat, plasma, po, 5 mg/kg, Vd/F, Slco1b2 KO male rats, mean ± SD, n = 6",6.58 ± 1.9 L/kg
same,half-life,"male, Sprague-Dawley, rat, plasma, po, 5 mg/kg, t1/2, Slco1b2 KO male rats, mean ± SD, n = 6",2.92 ± 0.43 h
